Activity calls are given as the source filed them. The calls are words filed in the database; no cut-off is given here.
Tests used:
[1] = biological target: Core antigen (Hepatitis B virus) (UniProt Q03732); experiment: Inhibition of GFP-fused Hepatitis B Virus capsid expressed in HEK293T cells at 50 uM after 48 hrs relative to control; assay type: cell-based
Summary of the method: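 BiFC assay: HBc fused to Venus fragments VN (1–154) and VC (155–239) were co-transfected into 293T cells, then compounds were added. The dose series used 0, 0.5, 5 and 50 μM; SAR used 50 μM as percent inhibition. After 48 h, reconstituted fluorescence was read as mean fluorescent intensity on a plate reader, with fluorescence microscopy images.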

[2] = Cytotoxicity against human HepG2.2.15 cells; assay type: cell-based, HepG2 2.2.15
Hepatitis B virus = experiment: Antiviral activity against Hepatitis B virus infected in human HepG2.2.15 cells assessed as inhibition of viral replication after 7 days by RT-PCR analysis; assay type: functional, organism-based; conditions: for IC50: HepG2.2.15, 168 h

Chain of Core antigen (Hepatitis B virus) (Q03732 as listed by the source): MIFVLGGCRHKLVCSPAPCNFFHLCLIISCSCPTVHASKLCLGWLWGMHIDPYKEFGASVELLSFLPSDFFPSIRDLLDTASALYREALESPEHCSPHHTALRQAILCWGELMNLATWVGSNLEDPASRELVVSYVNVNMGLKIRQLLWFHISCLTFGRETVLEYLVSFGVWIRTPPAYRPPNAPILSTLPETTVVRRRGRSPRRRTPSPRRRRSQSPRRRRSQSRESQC

| Compound | inhibition [1] | CC50 [2] | IC50 (Hepatitis B virus) | Activity (Hepatitis B virus) |
| --- | --- | --- | --- | --- |
| N#Cc1cccc(C(=O)Nc2ncc(C(Oc3ccc4cc(Br)ccc4c3)c3ccc(Cl)cc3)s2)c1 (stereo not drawn) | 70% | > 50 µM |  |  |
| O=C(Nc1ncc(C(Oc2ccc3cc(Br)ccc3c2)c2ccc(Cl)cc2)s1)C1CCCO1 (stereo not drawn) | 35% |  |  |  |
| O=C(Nc1ncc(Cc2ccc(F)cc2)s1)C1CCCCC1 | inactive | > 50 µM |  |  |
| Cc1cc(C(C)C)ccc1OC(c1ccc(Cl)cc1)c1cnc(NC(=O)OC(C)(C)C)s1 (stereo not drawn) | inactive | > 50 µM |  |  |
| COCCNc1ncc(C(Oc2ccc3cc(Br)ccc3c2)c2ccc(Cl)cc2)s1 (stereo not drawn) | 37% |  |  |  |
| O=C(Nc1ncc(C(Oc2ccc3cc(Br)ccc3c2)c2ccc(Cl)cc2)s1)c1ccc(F)cc1F (stereo not drawn) | 51% |  |  |  |
| COc1ccc(COC(c2ccccc2)c2cnc(NC(=O)c3cccs3)s2)cc1 (stereo not drawn) | 64% |  |  |  |
| COCCc1ccc(OC(c2ccc(Cl)cc2)c2cnc(NC(=O)OC(C)(C)C)s2)cc1 (stereo not drawn) | inactive | > 50 µM |  |  |
| CCOC(=O)CCCNc1ncc(C(Oc2ccc3cc(Br)ccc3c2)c2ccc(Cl)cc2)s1 (stereo not drawn) | 35% |  |  |  |
| O=C(Nc1ncc(C(OCc2ccc(Br)cc2)c2ccccc2)s1)c1cccs1 (stereo not drawn) | 64% |  |  |  |
| CCCCCC(=O)Nc1ncc(C(Oc2ccc3cc(Br)ccc3c2)c2ccc(Cl)cc2)s1 (stereo not drawn) | inactive | > 50 µM |  |  |
| O=S(=O)(Nc1ncc(C(Oc2ccc3cc(Br)ccc3c2)c2ccc(Cl)cc2)s1)c1ccc(Cl)cc1 (stereo not drawn) | 50% |  |  |  |
| Cc1ccc(C(=O)Nc2ncc(C(Oc3ccc4cc(Br)ccc4c3)c3ccc(Cl)cc3)s2)cc1 (stereo not drawn) | 71% |  |  |  |
| Cc1cc(Br)cc(OC(c2ccc(Cl)cc2)c2cnc(NC(=O)OC(C)(C)C)s2)c1 (stereo not drawn) | inactive | > 50 µM |  |  |
| COc1ccc(C(=O)Nc2ncc(C(Oc3ccc4cc(Br)ccc4c3)c3ccc(F)cc3)s2)cc1 (stereo not drawn) | 76% | > 50 µM |  |  |
| CC(C)(C)OC(=O)Nc1ncc(C(Oc2ccc(Br)cc2)c2ccc(Cl)cc2)s1 (stereo not drawn) | inactive | > 50 µM |  |  |
| O=S(=O)(Nc1ncc(C(Oc2ccc3cc(Br)ccc3c2)c2ccc(Cl)cc2)s1)c1cccs1 (stereo not drawn) | 44% |  |  |  |
| Cc1ccc(COC(c2ccccc2)c2cnc(NC(=O)c3cccs3)s2)cc1 (stereo not drawn) | 64% |  |  |  |
| CCN(CC)C(=O)Nc1ncc(C(Oc2ccc3cc(Br)ccc3c2)c2ccc(Cl)cc2)s1 (stereo not drawn) | 67% |  |  |  |
| CC(C)(C)OC(=O)Nc1ncc(C(Oc2ccc(F)c(Cl)c2)c2ccc(Cl)cc2)s1 (stereo not drawn) | inactive | > 50 µM |  |  |
| CC(C)(C)OC(=O)Nc1ncc(C(Oc2ccc3cc(Br)ccc3c2)c2ccc(Cl)cc2)s1 (stereo not drawn) | 55% | > 50 µM | 2.27 µM |  |
| COC(=O)CCCCNc1ncc(C(Oc2ccc3cc(Br)ccc3c2)c2ccc(Cl)cc2)s1 (stereo not drawn) | 40% |  |  |  |
| COc1ccc(Br)c(COC(c2ccccc2)c2cnc(NC(=O)c3cccs3)s2)c1 (stereo not drawn) | 45% |  |  |  |
| COc1ccc(C(=O)Nc2ncc(C(Oc3ccc4cc(Br)ccc4c3)c3ccc(Cl)cc3)s2)cc1 (stereo not drawn) | 54% | > 50 µM | 1.45 µM |  |

| Compound | inhibition [1] | CC50 [2] | IC50 (Hepatitis B virus) | Activity (Hepatitis B virus) |
| --- | --- | --- | --- | --- |
| COc1ccc(C(=O)Nc2ncc(C(Sc3ccc4ccccc4c3)c3ccc(Cl)cc3)s2)cc1 (stereo not drawn) | 49% |  |  |  |
| COc1ccc(C(=O)Nc2ncc(C(Oc3ccc4ccc(Br)cc4c3)c3ccc(S(C)(=O)=O)cc3)s2)cc1 (stereo not drawn) | inactive |  |  |  |
| Cc1ccc(C)c(S(=O)(=O)Nc2ncc(C(Oc3ccc4cc(Br)ccc4c3)c3ccc(Cl)cc3)s2)c1 (stereo not drawn) | inactive | > 50 µM |  |  |
| O=C(Nc1ncc(C(OCc2ccc3ccccc3c2)c2ccccc2)s1)c1cccs1 (stereo not drawn) | 47% |  |  |  |
| O=C(Nc1ncc(C(OCc2ccc(F)cc2F)c2ccccc2)s1)c1cccs1 (stereo not drawn) | 26% |  |  |  |
| O=C(Nc1ncc(Cc2ccc(F)cc2)s1)c1ccccc1 | 60% |  |  |  |
| COc1ccc(C(=O)Nc2ncc(C(Nc3cccc4ccccc34)c3ccc(Cl)cc3)s2)cc1 (stereo not drawn) | 69% | > 50 µM | 6.85 µM |  |
| O=C(CCCCC(=O)Nc1ncc(Cc2ccc(F)cc2)s1)Nc1ncc(Cc2ccc(F)cc2)s1 | inactive | > 50 µM |  |  |
| COc1ccc(C(=O)Nc2ncc(C(Oc3ccc4cc(Br)ccc4c3)c3ccc(C#N)cc3)s2)cc1 (stereo not drawn) | inactive |  |  |  |
| Cc1ccc(C(=O)Nc2ncc(Cc3ccc(F)cc3)s2)cc1 | 53% |  |  |  |
| O=S(=O)(Nc1ncc(C(Oc2ccc3cc(Br)ccc3c2)c2ccc(Cl)cc2)s1)c1ccc2ccccc2c1 (stereo not drawn) | inactive | > 50 µM |  |  |
| O=S(=O)(Nc1ncc(C(Oc2ccc3cc(Br)ccc3c2)c2ccc(Cl)cc2)s1)c1ccc2c(c1)CCO2 (stereo not drawn) | inactive | > 50 µM |  |  |
| O=S(=O)(Nc1ncc(C(Oc2ccc3cc(Br)ccc3c2)c2ccc(Cl)cc2)s1)c1ccccc1 (stereo not drawn) | 63% | > 50 µM | 2.32 µM |  |
| O=C(Nc1ncc(Cc2ccc(Br)cc2)s1)c1ccc2ccccc2c1 | inactive | > 50 µM |  |  |
| O=C(Nc1ncc(Cc2ccc(Cl)cc2)s1)c1ccc(F)cc1F | inactive |  |  |  |
| O=C(Nc1ncc(Cc2ccc(Br)cc2)s1)c1cccs1 | inactive | > 50 µM |  |  |
| O=C(Nc1ncc(C(Oc2ccc3cc(Br)ccc3c2)c2ccc(Cl)cc2)s1)c1cccs1 (stereo not drawn) | 47% |  |  |  |
| CCCCC(CC)CNc1ncc(C(Oc2ccc3cc(Br)ccc3c2)c2ccc(Cl)cc2)s1 (stereo not drawn) | 55% |  |  |  |
| O=C(Nc1ncc(C(Oc2ccc3cc(Br)ccc3c2)c2ccc(Cl)cc2)s1)C1CC1 (stereo not drawn) | 67% |  |  |  |
| Clc1ccc(C(Oc2ccc3cc(Br)ccc3c2)c2cnc(NCC3CCOCC3)s2)cc1 (stereo not drawn) | 43% |  |  |  |
| O=C(Nc1ncc(C(OCc2ccc(Cl)cc2)c2ccccc2)s1)c1cccs1 (stereo not drawn) | 59% |  |  |  |
| O=C(Nc1ncc(C(Oc2ccc3cc(Br)ccc3c2)c2ccc(Cl)cc2)s1)c1ccc(Cl)nc1 (stereo not drawn) | 45% |  |  |  |
| O=S(=O)(Nc1ncc(C(Oc2ccc3cc(Br)ccc3c2)c2ccc(Cl)cc2)s1)c1ccc(Cl)nc1 (stereo not drawn) | 30% |  |  |  |
| CC(C)(C)OC(=O)Nc1ncc(C(Oc2ccc(OCc3ccccc3)cc2)c2ccc(Cl)cc2)s1 (stereo not drawn) | inactive | > 50 µM |  |  |

| Compound | inhibition [1] | CC50 [2] | IC50 (Hepatitis B virus) | Activity (Hepatitis B virus) |
| --- | --- | --- | --- | --- |
| O=C(Nc1ncc(C(Oc2ccc3cc(Br)ccc3c2)c2ccc(Cl)cc2)s1)c1ccc(F)cc1 (stereo not drawn) | 50% |  |  |  |
| COCCCNc1ncc(C(Oc2ccc3cc(Br)ccc3c2)c2ccc(Cl)cc2)s1 (stereo not drawn) | 38% |  |  |  |
| Cc1ccc(S(=O)(=O)Nc2ncc(C(Oc3ccc4cc(Br)ccc4c3)c3ccc(Cl)cc3)s2)c2ccccc12 (stereo not drawn) | inactive | > 50 µM |  |  |
| Cc1noc(C)c1C(=O)Nc1ncc(C(Oc2ccc3cc(Br)ccc3c2)c2ccc(Cl)cc2)s1 (stereo not drawn) | 64% |  |  |  |
| CC(C)(C)C(=O)Nc1ncc(C(Oc2ccc3cc(Br)ccc3c2)c2ccc(Cl)cc2)s1 (stereo not drawn) | 47% |  |  |  |
| O=C(Nc1ncc(C(OCc2ccc(F)cc2Br)c2ccccc2)s1)c1cccs1 (stereo not drawn) | 27% |  |  |  |
| CCc1ccc(S(=O)(=O)Nc2ncc(C(Oc3ccc4cc(Br)ccc4c3)c3ccc(Cl)cc3)s2)cc1 (stereo not drawn) | inactive | > 50 µM |  |  |
| O=C(Nc1ncc(Cc2ccc(F)cc2)s1)c1cccs1 |  | > 500 µM | 6.15 µM |  |
| Clc1ccc(C(Oc2ccc3cc(Br)ccc3c2)c2cnc(NCC3CCCCC3)s2)cc1 (stereo not drawn) | 61% |  |  |  |
| O=C(Nc1ncc(C(Oc2ccc3cc(Br)ccc3c2)c2ccc(Cl)cc2)s1)c1ccc(Br)cc1 (stereo not drawn) | inactive | > 50 µM |  |  |
| CC(C)(C)OC(=O)Nc1ncc(C(Oc2ccc(Cc3ccccc3)cc2)c2ccc(Cl)cc2)s1 (stereo not drawn) | inactive | > 50 µM |  |  |
| O=C(Nc1ncc(C(Oc2ccc3cc(Br)ccc3c2)c2ccc(Cl)cc2)s1)C1CCOCC1 (stereo not drawn) | 66% |  |  |  |
| O=C(Nc1ncc(Cc2ccc(F)cc2)s1)c1ccc(Br)cc1 | inactive | > 50 µM |  |  |
| COc1ccc(C(=O)Nc2ncc(C(Oc3ccc4cc(Br)ccc4c3)c3ccc(Br)cc3)s2)cc1 (stereo not drawn) | 78% | > 50 µM |  |  |
| O=C(Nc1ncc(Cc2ccc(Cl)cc2)s1)c1cccs1 | 59% | > 50 µM | 3.62 µM |  |
| O=C(Nc1ncc(C(Oc2ccc3cc(Br)ccc3c2)c2ccc(Cl)cc2)s1)c1ccccc1 (stereo not drawn) | 58% |  |  |  |
| O=C(Nc1ncc(C(Oc2ccc3cc(Br)ccc3c2)c2ccc(Cl)cc2)s1)c1ccc(F)cc1Br (stereo not drawn) | 65% | > 50 µM | 3.55 µM |  |
| O=C(Nc1ncc(Cc2ccc(F)cc2)s1)c1ccc(Cl)cc1Cl | inactive | > 50 µM |  |  |
| O=C(Nc1ncc(C(Oc2ccc3cc(Br)ccc3c2)c2ccc(Cl)cc2)s1)c1cc(F)c(F)cc1F (stereo not drawn) | 44% |  |  |  |
| CC(C)(C)OC(=O)Nc1ncc(C(Oc2cccc(C#N)c2)c2ccc(Cl)cc2)s1 (stereo not drawn) | inactive | > 50 µM |  |  |
| O=S(=O)(Nc1ncc(C(Oc2ccc3cc(Br)ccc3c2)c2ccc(Cl)cc2)s1)c1cccc2nsnc12 (stereo not drawn) | 50% |  |  |  |
| CC(=O)O[C@@H]1OC(C(=O)Nc2ncc(C(Oc3ccc4cc(Br)ccc4c3)c3ccc(Cl)cc3)s2)[C@@H](OC(C)=O)[C@@H](OC(C)=O)[C@H]1OC(C)=O (stereo partly drawn) | 40% |  |  |  |
| CCOC(=O)C1=C(CN2CCOCC2)NC(c2nccs2)=NC1c1ccc(F)cc1Br (stereo not drawn) |  |  |  | Dose-dependent effect |
